Measured values from different studies.
Lines come from different studies, so protocols differ.

For `COc1ccc(F)cc1C(=O)NCc1ccc(-c2nn([C@@H](C)C(F)(F)F)c(N)c2C(N)=O)cc1`, the AUC(0-inf) was 80800 ng·h/mL (human, plasma; oral, 200 mg, single dose).
For `CC(C)[C@@H](CS(=O)(=O)C(C)C)N1C(=O)[C@@](C)(CC(=O)O)C[C@H](c2cccc(Cl)c2)[C@H]1c1ccc(Cl)cc1`, the unbound tissue/plasma ratio was 0.005 (FVB mouse, brain; oral, 20 mg/kg).
`O=C(COc1ccc(Cl)cc1)NC12CC(c3nnc([C@H]4C[C@@H](OC(F)(F)F)C4)o3)(C1)C2` has an AUC of 242 µM·h (human, plasma; oral, 200 mg, multiple doses, once daily, steady state, healthy volunteers).
`NCc1cc2c(cc1F)C(=O)N(C1CCC(=O)NC1=O)C2` (centres unmarked) gave a Tmax of 2 h (male cynomolgus monkey, plasma; oral, 0.3 mg/kg).
`COc1ccc2c(c1)CN(C(=O)CCN1CCC(Cc3ccccc3)CC1)CC[S@@+]2[O-]` gave an AUC(0-t) of 3180 ng·h/mL (male human, plasma; intravenous, 0.6 mg/kg, healthy volunteers).
With `COc1ccc(-c2c(Nc3ccccn3)[nH]c3c(C4=CCCCC4)c(-c4ccccc4)nn3c2=O)cc1` the AUC(0-t) was 57300 ng·h/mL (human, plasma; oral, 400 mg once daily, multiple doses, steady state, patients).
`CC(=O)N(C)[C@H]1CCN(C(=O)c2cnc3c(c2)C[C@](C)(c2ccc(F)cc2)N3)C1` gave an AUC(0-t) of 1.97 µM·h (male human, plasma; oral, 15 mg, multiple doses, once daily, steady state).
For `CC(C)n1c(C2CCNCC2)nc2c([N+](=O)[O-])c(Br)c(Br)cc21`, the AUC(0-t) was 1760 ng·h/mL (human, plasma; oral, 125 mg, patients).
